TbHK1 inh: blocks Trypanosoma brucei hexokinase 1 activity | AID 1430 | 0.11% of 220,000 active | recombinant TbHK1, G6PDH-coupled NADH A340 | inhibition, % at 10 µM;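 active means inhibition of 50% or more in the single-dose primary screen; inactive means inhibition below 50%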
HKDC1 inhibitor: inhibitors of human hexokinase HKDC1. Q2TB90. inhibition, % at 20 µM. 0.16% of 340,000 active. recombinant HKDC1, G6PDH/diaphorase resazurin coupled fluorescence;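 active means inhibition above about 35% when tested at 20 µM, limit read from the data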;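 further: plate controls were DMSO wells with enzyme for no effect and DMSO wells lacking enzyme for full effect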
Target sequence (Q2TB90 whole entry, looked up): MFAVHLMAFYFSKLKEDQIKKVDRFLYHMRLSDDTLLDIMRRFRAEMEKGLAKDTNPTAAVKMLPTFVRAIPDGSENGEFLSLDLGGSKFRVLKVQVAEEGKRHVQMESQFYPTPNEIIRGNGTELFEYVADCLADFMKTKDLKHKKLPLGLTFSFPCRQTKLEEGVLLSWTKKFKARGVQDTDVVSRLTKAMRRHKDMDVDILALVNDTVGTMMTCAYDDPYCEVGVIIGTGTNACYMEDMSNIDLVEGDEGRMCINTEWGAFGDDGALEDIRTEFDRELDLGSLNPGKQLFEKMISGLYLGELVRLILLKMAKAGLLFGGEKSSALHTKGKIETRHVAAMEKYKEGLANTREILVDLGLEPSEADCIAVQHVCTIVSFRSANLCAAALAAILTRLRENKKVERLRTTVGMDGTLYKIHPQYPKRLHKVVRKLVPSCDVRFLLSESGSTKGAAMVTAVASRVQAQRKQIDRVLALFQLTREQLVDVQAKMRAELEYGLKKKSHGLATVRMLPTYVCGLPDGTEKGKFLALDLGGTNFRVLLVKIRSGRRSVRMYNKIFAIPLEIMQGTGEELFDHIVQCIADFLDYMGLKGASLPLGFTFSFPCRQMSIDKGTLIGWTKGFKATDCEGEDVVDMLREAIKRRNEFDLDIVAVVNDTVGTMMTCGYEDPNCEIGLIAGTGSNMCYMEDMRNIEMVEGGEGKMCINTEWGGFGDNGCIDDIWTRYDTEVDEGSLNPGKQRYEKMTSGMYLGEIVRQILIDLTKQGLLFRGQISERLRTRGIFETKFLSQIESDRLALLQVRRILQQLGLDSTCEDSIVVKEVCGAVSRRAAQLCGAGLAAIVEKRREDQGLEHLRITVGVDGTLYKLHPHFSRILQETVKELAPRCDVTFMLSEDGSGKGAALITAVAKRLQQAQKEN
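Incubation: 90 min at room temperature in dark / Material: recombinant HKDC1 (HK5) hexokinase enzyme, produced in-house / Quantity: enzyme 5 µg/mL final / Compound: one dose of 20 µM, 1% DMSO / Reagent: glucose and ATP substrates / Buffer or medium: Tris pH 8.0 buffer with MgCl2, Tween-20, BSA, BME / Technique: resorufin fluorescence at 613 nm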
PfG6PD inh: PfG6PD (Plasmodium falciparum) enzyme inhibition. PfGluPho enzyme, NADPH resazurin-diaphorase fluorescence. inhibition, % at 20 µM. 0.78% of 350,000 active. AID 504690;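 active means inhibition reaching at least a set limit at 20 µM in the primary screen, cut at about 59% in these data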;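 further: 0% = DMSO wells with substrate and 100% = DMSO wells lacking glucose-6-phosphate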
EP2 mod: EP2 receptor (human) modulation. 0.83% of 260,000 active. EP2-expressing cells, cAMP HTRF FRET, PGE2 co-stimulation. AID 940. induction, % at 25 µM;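 active means compounds whose cAMP rise, as percent of the full-agonist control response, exceeds 60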;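 further: rat C6 glioma line stably carrying human EP2 under a CMV promoter; the protocol text gives 20 µM as final concentration; 100% = response of wells given 1 µM PGE2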
PHOSPHO1 block: inhibitors of human PHOSPHO1 phosphatase; Q8TCT1; recombinant PHOSPHO1, absorbance phosphatase assay; inhibition, % at 13.3 µM; 1.1% of 290,000 active; in the data active means inhibition above about 60%
PGE2 EP2 inh: inhibitors of human EP2 prostaglandin E2 receptor. C6 glioma cells expressing human EP2, cAMP TR-FRET; cells stimulated with saturating PGE2. 0.52% of 260,000 active. inhibition, % at 25 µM. P43116;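 active means percent inhibition above 40 after rounding to a whole number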;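 further: rat C6 glioma host cells with rolipram phosphodiesterase inhibitor present; the protocol text gives 20 µM as final concentration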
HKDC1 act conf2: confirmation of human HKDC1 activators; shares compounds with HKDC1 inhibitor; recombinant HKDC1, G6PDH/diaphorase resazurin fluorescence; active compounds read low; inhibition, % at 20 µM; 14% of 740 active; AID 504708;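 active means inhibition at or below a set negative limit, negative inhibition meaning the enzyme was activated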
* hit, by the source's call; / = no result given. Shown are actives, neighbours in structure and some others; about 2.5% of the full set was active somewhere.

SMILES | TbHK1 inh | HKDC1 inhibitor | PfG6PD inh | EP2 mod | PHOSPHO1 block | PGE2 EP2 inh | HKDC1 act conf2
CC1CCc2c(c3ccccc3n2C(=O)CCl)C1 (stereo not given) | / | 46* | 12 | / | 3 | / | -11
CC(=O)N1CCN(C2c3cccc4cccc(c34)C2NS(=O)(=O)c2ccccc2)CC1 (stereo not given) | -6 | -49 | -22 | 4 | 1 | 3 | -45*
O=S(=O)(c1ccc(N2CCOCC2)c(Cl)c1)N1CCOCC1 | / | 4 | -12 | / | 10 | / | /
O=C(COc1ccc(S(=O)(=O)NC2CCCC2)cc1)NCc1ccc2c(c1)OCO2 | / | / | / | -15 | / | 9 | /
CCOc1ccc(/C=C2/SC(=S)N(CCC(=O)Nc3ccc(C(=O)O)cc3)C2=O)cc1 | / | 43* | -25 | / | -8 | / | -42*
COc1ccc2[nH]c(=O)c(CN(CCO)C(=O)c3ccc(C)cc3)cc2c1 | / | / | / | -16 | / | 14 | /
S=c1[nH]nc(-c2cccnc2)n1C1CCCCC1 | 32 | -5 | 28 | 12 | 6 | 13 | /
CCOC(=O)C1=C(Cc2ccc(F)cc2)C(=O)c2ccccc2C1=O | -2 | 73* | 98* | -14 | 51 | 18 | 59
Cc1ccc(C(=O)N2CCN(C3c4cccc5cccc(c45)C3NS(=O)(=O)c3ccccc3)CC2)cc1 (stereo not given) | -9 | -15 | -17 | 20 | -102 | 11 | /
COc1cc(C)c(CNC(=O)c2c(-c3ccncc3)noc2C)cc1C(C)C | / | / | / | -3 | / | 2 | /
COc1ccc(-c2cc(C(F)(F)F)n3nc(C(=O)Nc4cc(C)on4)cc3n2)cc1OC | -8 | 2 | -11 | 8 | 3 | / | /
O=C(c1cc(COc2cccc(C(F)(F)F)c2)on1)N1CCCC1 | / | / | 8 | / | / | / | /
COc1ccc2c(c1)c(=O)oc1c(C)c(OCc3cc(C(=O)O)oc3C)ccc12 | -1 | 79* | -17 | -5 | 23 | 5 | 11
CCOc1ccccc1-n1c(N)c(C(N)=O)sc1=S | -28 | -5 | 18 | 26 | 32 | 4 | /
Cc1cc2c(=Cc3ccc(N(C)C)cc3)c3ccccc3n2[n+]1C | / | -4 | 27 | / | / | / | /
N=C1/C(=C/c2coc3ccccc3c2=O)C(=O)N=C2SC(c3ccco3)=NN12 | -12 | 38* | 15 | -19 | 0 | 5 | -9
S=C1Nc2ccccc2CS1 | / | / | 4 | / | / | / | /
O=C1C(Cl)=C(NCc2cccnc2)C(=O)c2ccccc21 | / | -45 | -98 | / | 38 | / | -45*
CCOc1ccc2nc3cc(N=Nc4ccc(N)nc4N)ccc3c(N)c2c1 | / | 37* | 58 | -4 | / | 34 | -31
O=C(OCn1ncc(Cl)c(Cl)c1=O)c1ccc(C(F)(F)F)cc1 | 7 | 46* | 8 | -7 | 4 | 19 | 2
CCc1ccc2nc(NC(=O)c3ccc(N4C(=O)CCC4=O)cc3)sc2c1 | -16 | -7 | 0 | 0 | 20 | 4 | /
C=CCNC(=O)C1CC(=O)N(c2ccc(OCC(=O)Nc3ccc(C)c(C)c3)cc2)C1 (stereo not given) | / | / | / | -16 | / | 12 | /
O=C1NN(c2cccc(Br)c2)C(=O)/C1=C/c1ccc(-c2cc([N+](=O)[O-])ccc2O)o1 | 12 | 62* | 6 | -18 | 5 | 9 | -13
COc1ccc(C(=O)Nc2ncc(Cc3cccc(C)c3)s2)cc1OC | / | / | / | 30 | / | 7 | /
O=C(CNC(=O)/C=C/c1ccco1)N=Nc1c(O)[nH]c2ccccc12 | / | 51* | 28 | / | 13 | / | 39
SMILES | TbHK1 inh | HKDC1 inhibitor | PfG6PD inh | EP2 mod | PHOSPHO1 block | PGE2 EP2 inh | HKDC1 act conf2
COc1ccc(N2CCN(C(=O)CNC3CCCC3)CC2)cc1 | / | / | / | -1 | / | 10 | /
CCCn1c(=O)c(C(=O)Nc2ccccc2C)c(O)c2ccccc21 | / | -6 | 4 | / | 8 | / | /
Cc1ccc2cc3c(N)c(C(=O)Nc4ccccc4F)sc3nc2c1 | / | / | / | 4 | / | 9 | /
Cc1ccc2cc(C=C(C#N)C#N)c(N3CCCCC3)nc2c1 | 0 | 41* | -8 | 38 | 14 | 10 | -11
CCCN(C(=O)Cc1cccs1)c1nnc(-c2ccc(C(C)(C)C)cc2)s1 | / | / | / | 23 | / | 6 | /
O=C(O)c1cccc(N/N=C/c2ccc(F)c(F)c2)c1 | -9 | -5 | 1 | -31 | -56 | 15 | /
CC1CCCC(C)N1C(=O)Cn1nc(-c2ccco2)cc(N)c1=O (stereo not given) | / | / | / | -16 | / | 9 | /
Cc1onc(-c2ccccc2)c1C(=O)NNC(=S)NC(=O)c1ccc(Br)cc1 | 1 | -51 | -35 | 11 | 11 | 9 | -57*
CC(C)(C)c1ccc(-c2csc(NNC3=NCCCCC3)n2)cc1 | 2 | -61 | 24 | -31 | 45 | 5 | -39*
COc1ccc(N(CCCN2C(=O)c3cccc4cccc(c34)C2=O)C(=O)c2cccnc2)cc1 | -24 | 36* | 8 | -29 | 37 | 6 | 23
COC1=CC(=O)C(C2CC(=O)c3c(O)cc(O)cc3O2)=CC1=O (stereo not given) | / | 60* | 124* | / | / | / | 40
COc1ccc(CN(Cc2cnc(N(C)C)nc2)CC2CCCO2)c(OC)c1 (stereo not given) | / | / | / | -6 | / | 8 | /
Cc1ccccc1OCCCN1C(=O)C(=O)c2cccc(C)c21 | -1 | 37* | 36 | 12 | -14 | / | -6
Cc1cc(SCC(=O)c2cccc([N+](=O)[O-])c2)nc(=O)[nH]1 | / | -54 | 40 | / | 26 | / | 6
COc1cc2c(cc1OC)-c1cc(NCc3ccccn3)nc(=O)n1CC2 | -40 | 59* | 17 | 36 | 4 | 17 | 54
C=CCNC(=O)C1CC(c2ccccc2O)=NO1 (stereo not given) | / | / | / | -14 | / | 5 | /
COc1ccc(-c2cc(C(=O)NNC(=S)NC(=O)c3c(-c4ccccc4)noc3C)[nH]n2)cc1 | 0 | -46 | -55 | 26 | -121 | 6 | -50*
O=C1C=C(Nc2ccccc2O)c2ccccc2C1=O | -8 | 24 | -5 | -37 | 29 | 14 | /
COc1ncccc1C1(O)CC2CCC(C1)N2C(=O)c1ccco1 (stereo not given) | / | / | / | -8 | / | / | /
COC(=O)c1cc(=O)n(Cc2ccc(OC)cc2)c(=NCc2ccc(OC)cc2)s1 | -13 | -43 | 5 | 11 | -20 | 6 | -16
CCC(C)(C)NC(=O)c1ccc2c(c1)N(CC(=O)N1CCC(C)CC1)C(=O)C(C)(C)O2 | / | / | / | 37 | / | 6 | /
CC1CN(C)CCC1CCc1ccc(NC(=O)Cc2ccc(-n3cnnn3)cc2)cc1 (stereo not given) | / | / | / | -31 | / | / | /

Assay outcomes: PubChem BioAssay, several laboratories
